In brackets after ≈: the same amount, converted by molar mass.
Columns and labels:
Rattus norvegicus [1] = assay: AUC (0 to infinity) in Sprague-Dawley rat assessed as parent drug level at 100 mg/kg, iv; type: ADME, organism-based, Plasma; design: dose 100 mg/kg, route intravenous, time infinity; conditions: in vivo
Procedure, shortened: (§1)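 Male Sprague-Dawley rats (n = 3) were dosed iv with the phosphate prodrug at 10, 30 or 100 mg/kg. Plasma levels of the parent drug were measured over time. Tmax, Cmax, AUC and elimination half-life were then derived from these levels.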

Rattus norvegicus [2] = assay: Half life in Sprague-Dawley rat assessed as parent drug level at 100 mg/kg, iv; type: ADME, organism-based; design: dose 100 mg/kg, route intravenous; conditions: in vivo; procedure, shortened: as §1
Staphylococcus aureus [3] = assay: Antibacterial activity against methicillin-susceptible Staphylococcus aureus 232-51 infected in mouse dosed 1 hr and 4 hr after infection, iv; type: functional; conditions: 232-51, iv
Procedure, shortened: (§2)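 Lethal systemic S. aureus infection in mice, inoculated intraperitoneally; test agent given iv twice, at 1 h and 4 h post-infection. ED50 taken as the dose giving 50% mouse survival, reported with 95% confidence ranges.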

Staphylococcus aureus [4] = assay: Antibacterial activity against methicillin-resistant Staphylococcus aureus 236-29 infected in mouse dosed 1 hr and 4 hr after infection, iv; type: functional; conditions: 236-29, iv; procedure, shortened: as §2
[5] = Toxicity against iv dosed ICR mouse; type: organism-based; conditions: in vivo
Procedure, shortened: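 Acute toxicity after iv administration in SPF-level ICR mice (n = 50); LD50 determined.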

[6] = Aqueous solubility of the compound; type: physicochemical
[7] = Stability in buffer at pH 7.4 assessed as remaining compound at 10 mg/ml after 8 hrs; type: physicochemical; conditions: read-out: Activity
Procedure, shortened: (§3)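 Compounds at 10 mg/mL in pH 7.4 buffer were kept at room temperature. Percent parent remaining was measured by UV/HPLC at 8 h and at 14 days.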

[8] = Stability in buffer at pH 7.4 assessed as remaining compound at 10 mg/ml after 14 days; type: physicochemical; conditions: read-out: Activity; procedure, shortened: as §3
Rattus norvegicus [9] = assay: Tmax in Sprague-Dawley rat assessed as parent drug level at 10 mg/kg, iv; type: ADME, organism-based; design: dose 10 mg/kg, route intravenous; conditions: in vivo; procedure, shortened: as §1
Rattus norvegicus [10] = assay: Cmax in Sprague-Dawley rat assessed as parent drug level at 10 mg/kg, iv; type: ADME, organism-based; design: dose 10 mg/kg, route intravenous; conditions: in vivo; procedure, shortened: as §1
Rattus norvegicus [11] = assay: AUC (0 to infinity) in Sprague-Dawley rat assessed as parent drug level at 10 mg/kg, iv; type: ADME, organism-based, Plasma; design: dose 10 mg/kg, route intravenous, time infinity; conditions: in vivo; procedure, shortened: as §1
Rattus norvegicus [12] = assay: Half life in Sprague-Dawley rat assessed as parent drug level at 10 mg/kg, iv; type: ADME, organism-based; design: dose 10 mg/kg, route intravenous; conditions: in vivo; procedure, shortened: as §1
Rattus norvegicus [13] = assay: Tmax in Sprague-Dawley rat assessed as parent drug level at 30 mg/kg, iv; type: ADME, organism-based; design: dose 30 mg/kg, route intravenous; conditions: in vivo; procedure, shortened: as §1
Rattus norvegicus [14] = assay: Cmax in Sprague-Dawley rat assessed as parent drug level at 30 mg/kg, iv; type: ADME, organism-based; design: dose 30 mg/kg, route intravenous; conditions: in vivo; procedure, shortened: as §1
Rattus norvegicus [15] = assay: AUC (0 to infinity) in Sprague-Dawley rat assessed as parent drug level at 30 mg/kg, iv; type: ADME, organism-based, Plasma; design: time infinity, dose 30 mg/kg, route intravenous; conditions: in vivo; procedure, shortened: as §1
Rattus norvegicus [16] = assay: Half life in Sprague-Dawley rat assessed as parent drug level at 30 mg/kg, iv; type: ADME, organism-based; design: dose 30 mg/kg, route intravenous; conditions: in vivo; procedure, shortened: as §1
Rattus norvegicus [17] = assay: Tmax in Sprague-Dawley rat assessed as parent drug level at 100 mg/kg, iv; type: ADME, organism-based; design: dose 100 mg/kg, route intravenous; conditions: in vivo; procedure, shortened: as §1
Rattus norvegicus [18] = assay: Cmax in Sprague-Dawley rat assessed as parent drug level at 100 mg/kg, iv; type: ADME, organism-based; design: dose 100 mg/kg, route intravenous; conditions: in vivo; procedure, shortened: as §1
Staphylococcus aureus [19] = assay: Antibacterial activity against methicillin-susceptible Staphylococcus aureus by agar dilution method; type: functional
Procedure, shortened: (§4)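 MICs by agar dilution following NCCLS guidance against resistant and susceptible Gram-positive strains; retapamulin and linezolid run as positive controls.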

Staphylococcus aureus [20] = assay: Antibacterial activity against methicillin-resistant Staphylococcus aureus by agar dilution method; type: functional; procedure, shortened: as §4
[21] = tested on: Staphylococcus epidermidis; assay: Antibacterial activity against methicillin-susceptible Staphylococcus epidermidis by agar dilution method; type: functional; procedure, shortened: as §4
[22] = tested on: Staphylococcus epidermidis; assay: Antibacterial activity against methicillin-resistant Staphylococcus epidermidis by agar dilution method; type: functional; procedure, shortened: as §4
Streptococcus pneumoniae = assay: Antibacterial activity against Streptococcus pneumoniae by agar dilution method; type: functional
Procedure, shortened: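 MIC was measured by agar dilution following NCCLS guidelines, with retapamulin and linezolid as positive controls.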

[23] = Staphylococcus aureus, read-out: MIC

SMILES | solubility [6] [mg/mL] | remaining at 8 h, 10 mg/ml [7] [%] | remaining at 336 h, 10 mg/ml [8] [%] | MIC (Staphylococcus aureus [19]; [23]) [µg/mL] | MIC (Staphylococcus aureus [20]) [µg/mL] | MIC [21] [µg/mL] | MIC [22] [µg/mL] | MIC (Streptococcus pneumoniae) [µg/mL] | further results
CC[C@]1(C)C[C@@H](OC(=O)NC(=O)c2ccc(OP(=O)([O-])[O-])cc2)[C@]2(C)[C@H](C)CC[C@]3(CCC(=O)[C@@H]32)[C@@H](C)[C@@H]1O.[Na+].[Na+] | 96.8 | 100 | 99.6 | – | – | – | – | – | AUC (Rattus norvegicus [1]): 32.6 µg·h/mL; t1/2 (Rattus norvegicus [2]): 37.8 min; ED50 (Staphylococcus aureus [3]): 17.4 mg/kg; ED50 (Staphylococcus aureus [4]): 20.9 mg/kg; LD50 [5]: 1010 mg/kg; Tmax (Rattus norvegicus [9]): 4.98 min; Cmax (Rattus norvegicus [10]): 3.39 µg/mL; AUC (Rattus norvegicus [11]): 1.29 µg·h/mL; t1/2 (Rattus norvegicus [12]): 30.6 min; Tmax (Rattus norvegicus [13]): 4.98 min; Cmax (Rattus norvegicus [14]): 11.3 µg/mL; AUC (Rattus norvegicus [15]): 5.04 µg·h/mL; t1/2 (Rattus norvegicus [16]): 45 min; Tmax (Rattus norvegicus [17]): 4.98 min; Cmax (Rattus norvegicus [18]): 67.5 µg/mL
C=C[C@]1(C)C[C@@H](OC(=O)NC(=O)c2ccc(OC)cc2)[C@]2(C)[C@H](C)CC[C@]3(CCC(=O)[C@@H]32)[C@@H](C)[C@@H]1OP(=O)([O-])[O-].[Na+].[Na+] | 57.6 | 100 | 99.8 | – | – | – | – | – | –
CC[C@]1(C)C[C@@H](OC(=O)NC(=O)c2ccc(O)cc2)[C@]2(C)[C@H](C)CC[C@]3(CCC(=O)[C@@H]32)[C@@H](C)[C@@H]1OP(=O)([O-])[O-].[Na+].[Na+] | 52.3 | 100 | 99.5 | – | – | – | – | – | –
C=C[C@]1(C)C[C@@H](OC(=O)NC(=O)c2ccc(OC)cc2)[C@]2(C)[C@H](C)CC[C@]3(CCC(=O)[C@@H]32)[C@@H](C)[C@@H]1O | – | – | – | 0.0625 (≈ 0.126 µM) | 0.0625 (≈ 0.126 µM) | 0.0625 (≈ 0.126 µM) | 0.0625 (≈ 0.126 µM) | 0.125 (≈ 0.251 µM) | –
C=C[C@]1(C)C[C@@H](OC(=O)NC(=O)c2ccc(O)cc2)[C@]2(C)[C@H](C)CC[C@]3(CCC(=O)[C@@H]32)[C@@H](C)[C@@H]1O | – | – | – | 0.125 (≈ 0.258 µM) | 0.125 (≈ 0.258 µM) | 0.0625 (≈ 0.129 µM) | 0.125 (≈ 0.258 µM) | 0.25 (≈ 0.517 µM) | –
CC(=O)NC[C@H]1CN(c2ccc(N3CCOCC3)c(F)c2)C(=O)O1 [LINEZOLID] | – | – | – | – | 1 (≈ 2.96 µM) | 0.5 (≈ 1.48 µM) | 1 (≈ 2.96 µM) | – | MIC (Staphylococcus aureus [19]): 0.5 µg/mL (≈ 1.48 µM)
C=C[C@]1(C)C[C@@H](OC(=O)CS[C@@H]2C[C@H]3CC[C@@H](C2)N3C)[C@]2(C)[C@H](C)CC[C@]3(CCC(=O)[C@H]32)[C@@H](C)[C@@H]1O [RETAPAMULIN] | – | – | – | 0.031 (≈ 0.0599 µM) | 0.031 (≈ 0.0599 µM) | 0.031 (≈ 0.0599 µM) | 0.031 (≈ 0.0599 µM) | 0.031 (≈ 0.0599 µM) | –
CN[C@H](CC(C)C)C(=O)N[C@H]1C(=O)N[C@@H](CC(N)=O)C(=O)N[C@H]2C(=O)N[C@H]3C(=O)N[C@H](C(=O)N[C@H](C(=O)O)c4cc(O)cc(O)c4-c4cc3ccc4O)[C@H](O)c3ccc(c(Cl)c3)Oc3cc2cc(c3O[C@@H]2O[C@H](CO)[C@@H](O)[C@H](O)[C@H]2O[C@H]2C[C@](C)(N)[C@H](O)[C@H](C)O2)Oc2ccc(cc2Cl)[C@H]1O [VANCOMYCIN] | – | – | – | – | – | – | – | – | ED50 (Staphylococcus aureus [3]): 13.5 mg/kg; ED50 (Staphylococcus aureus [4]): 15.8 mg/kg
